Measured values from ChEMBL document CHEMBL1158040, “Biological activities and 3D QSAR studies of a series of Delisea pulchra (cf. fimbriata) derived natural products” (J Nat Prod, 2006).
≈ marks a conversion by molar mass, not a printed value. Calls of active or inactive are those of the source. The calls are words filed in the database; no cut-off is given here.

Assays:
Lu1 = assay: Cytotoxicity against human Lu1 cells; type: functional; conditions: read-out: ED50 (the source's name)
Bacillus subtilis [1] = assay: Antimicrobial activity against Bacillus subtilis at 0.1 ug; type: functional, organism-based
Summary of the method: (§1)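 Direct bioautography: each compound is spotted onto TLC plates and the solvent evaporated. The test organism is then grown directly on the plate. Growth inhibition is scored at the spot as active (+) or very active (++). Where a number is given, it is the radius in mm of the inhibition zone around the spot.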

LNCaP = assay: Cytotoxicity against human LNCAP cells; type: functional; conditions: read-out: ED50 (the source's name)
Penicillium oxalicum [2] = assay: Antimicrobial activity against Penicillium oxalicum at 0.1 ug; type: functional; conditions: for zone of inhibition at 0.1 µg/disc: read-out: IZ; summary of the method: as §1
Penicillium oxalicum [3] = assay: Antimicrobial activity against Penicillium oxalicum at 5 ug; type: functional; conditions: for zone of inhibition at 5 µg/disc: read-out: IZ; summary of the method: as §1
KB [4] = assay: Cytotoxicity against vinblastine-resistant human KB cells; type: functional; conditions: read-out: ED50 (the source's name)
Summary of the method: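 The vinblastine-resistant KB-V1 line was tested both with and without added vinblastine in the cultured tumour-cell cytotoxicity panel. Results are reported as ED50.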

Micrococcus luteus [5] = assay: Antimicrobial activity against Micrococcus luteus at 0.1 ug; type: functional, organism-based; summary of the method: as §1
ZR-75-1 = assay: Cytotoxicity against human ZR-75-1 cells; type: functional; conditions: read-out: ED50 (the source's name)
Escherichia coli [6] = assay: Antimicrobial activity against Escherichia coli at 1 ug; type: functional, organism-based; summary of the method: as §1
Penicillium oxalicum [7] = assay: Antimicrobial activity against Penicillium oxalicum at 1 ug; type: functional; conditions: for zone of inhibition at 1 µg/disc: read-out: IZ; summary of the method: as §1
[8] = target: Human immunodeficiency virus type 1 reverse transcriptase (Human immunodeficiency virus 1) (UniProt Q72547); assay: Inhibition of HIV1 RT at 200 uM
Summary of the method: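 HIV-1 reverse transcriptase inhibition was measured in an ELISA-based system.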

Penicillium oxalicum [9] = assay: Antimicrobial activity against Penicillium oxalicum at 10 ug; type: functional; conditions: for zone of inhibition at 10 µg/disc: read-out: IZ; summary of the method: as §1
Micrococcus luteus [10] = assay: Antimicrobial activity against Micrococcus luteus at 5 ug; type: functional, organism-based; summary of the method: as §1
Escherichia coli [11] = assay: Antimicrobial activity against Escherichia coli at 5 ug; type: functional, organism-based; summary of the method: as §1
Bacillus subtilis [12] = assay: Antimicrobial activity against Bacillus subtilis at 1 ug; type: functional, organism-based; summary of the method: as §1
Plasmodium falciparum [13] = assay: Antimalarial activity against chloroquine-sensitive Plasmodium falciparum D6 at 10 ug/ml; type: functional
Micrococcus luteus [14] = assay: Antimicrobial activity against Micrococcus luteus at 1 ug; type: functional, organism-based; summary of the method: as §1
KB [15] = assay: Cytotoxicity against human KB cells; type: functional; conditions: read-out: ED50 (the source's name)
Bacillus subtilis [16] = assay: Antimicrobial activity against Bacillus subtilis at 5 ug; type: functional, organism-based; summary of the method: as §1
Bacillus subtilis [17] = assay: Antimicrobial activity against Bacillus subtilis at 10 ug; type: functional, organism-based; summary of the method: as §1
Penicillium oxalicum [18] = assay: Antimicrobial activity against Penicillium oxalicum at 0.01 ug; type: functional; summary of the method: as §1
Micrococcus luteus [19] = assay: Antimicrobial activity against Micrococcus luteus at 10 ug; type: functional, organism-based; summary of the method: as §1
Escherichia coli [20] = assay: Antimicrobial activity against Escherichia coli at 10 ug; type: functional, organism-based; summary of the method: as §1
KB [21] = assay: Cytotoxicity against vinblastine-sensitive human KB cells; type: functional; conditions: read-out: ED50 (the source's name)
[22] = Inhibition of TK assessed as residual activity at 200 ug/ml
Summary of the method: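 The enzyme was tyrosine kinase p56lck, with test compounds at 200 μg/mL. The read-out is the remaining enzyme activity.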

[23] = Inhibition of PKC
Escherichia coli [24] = assay: Antimicrobial activity against Escherichia coli at 0.1 ug; type: functional, organism-based; summary of the method: as §1
[25] = Selectivity index, ratio of IC50 for human KB cells to IC50 for Plasmodium falciparum D6; type: toxicity, cell-based; conditions: KB cells versus Plasmodium falciparum D6, read-out: Ratio IC50
Summary of the method: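 Plasmodium falciparum clones were assayed in vitro: D6 (chloroquine-sensitive) and W2 (chloroquine-resistant). IC50 is in μg/mL. The selectivity index is the ratio of the antimalarial to the cytotoxic activity.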

Plasmodium falciparum [26] = assay: Antimalarial activity against chloroquine-resistant Plasmodium falciparum W2; type: functional, organism-based
Summary of the method: (§2)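 In vitro growth inhibition of Plasmodium falciparum clones D6 (chloroquine-sensitive) and W2 (chloroquine-resistant); IC50 reported in μg/mL.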

Plasmodium falciparum [27] = assay: Antimalarial activity against chloroquine-sensitive Plasmodium falciparum D6; type: functional, organism-based; summary of the method: as §2

| SMILES | EC50 (Lu1) [µg/mL] | Activity (Bacillus subtilis [1]) | EC50 (LNCaP) [µg/mL] | zone of inhibition at 5 µg/disc (Penicillium oxalicum [3]) [mm] | EC50 (KB [4]) [µg/mL] | Activity (Micrococcus luteus [5]) | Activity (Escherichia coli [6]) | zone of inhibition at 1 µg/disc (Penicillium oxalicum [7]) [mm] | zone of inhibition at 10 µg/disc (Penicillium oxalicum [9]) [mm] | Activity (Micrococcus luteus [10]) | Activity (Escherichia coli [11]) | Activity (Bacillus subtilis [12]) | Activity (Micrococcus luteus [14]) | EC50 (KB [15]) [µg/mL] | Activity (Bacillus subtilis [16]) | Activity (Bacillus subtilis [17]) | Activity (Micrococcus luteus [19]) | Activity (Escherichia coli [20]) | Activity (Penicillium oxalicum [2]) | Activity (Escherichia coli [24]) | further results |
| --- | --- | --- | --- | --- | --- | --- | --- | --- | --- | --- | --- | --- | --- | --- | --- | --- | --- | --- | --- | --- | --- |
| CCC[C@@H](O)C1=C(Br)/C(=C\Br)OC1=O [HYDROXYFIMBROLIDE] | 0.6 (≈ 1.84 µM) | Active | < 0.1 | 31 | 1.1 (≈ 3.37 µM) | inactive | Active | 21 | 28 | Active | Active | Active | Active | 0.5 (≈ 1.53 µM) | Active | Active | Active | Active | – | – | zone of inhibition at 0.1 µg/disc (Penicillium oxalicum [2]): 6 mm; EC50 (ZR-75-1): 0.3 µg/mL (≈ 0.92 µM); Activity [8]: inactive; Activity (Plasmodium falciparum [13]): >50%; Activity (Penicillium oxalicum [18]): inactive; EC50 (KB [21]): 0.2 µg/mL (≈ 0.614 µM) |
| CCC[C@@H](O)C1=C(Br)/C(=C\I)OC1=O | – | – | – | – | – | – | – | – | – | – | – | – | – | – | – | – | – | – | – | – | Activity [22]: 5.8% |
| CCCCCCCC/C=C(\Br)C(O)C(Br)Br (centres undefined) | – | – | – | 8 | – | – | inactive | 5 | 8 | Active | inactive | inactive | inactive | – | Active | Active | Active | Active | inactive | inactive | IC50 [23]: ≥ 200 µM; Activity (Penicillium oxalicum [18]): inactive |
| CCC[C@@H](OC(C)=O)C1=C(Br)/C(=C\Br)OC1=O [ACETOXYFIMBROLIDE] | – | inactive | – | 22 | – | Active | inactive | 14 | 18 | Active | inactive | Active | Active | – | Active | Active | Active | inactive | – | inactive | zone of inhibition at 0.1 µg/disc (Penicillium oxalicum [2]): 6 mm; Activity (Penicillium oxalicum [18]): inactive |
| CCC[C@@H](O)C1=C(Br)[C@](CI)(OC)OC1=O | > 20 | inactive | 9.1 (≈ 22.5 µM) | 6 | > 20 | inactive | inactive | 2 | 6 | Active | Active | inactive | inactive | > 20 | inactive | Active | Active | Active | inactive | inactive | EC50 (ZR-75-1): 6.4 µg/mL (≈ 15.8 µM); Activity [22]: 55.7%; Activity [8]: inactive; Activity (Plasmodium falciparum [13]): >50%; EC50 (KB [21]): > 20 µg/mL |
| CCC[C@@H](OC(C)=O)C1=C(Br)[C@](C)(OC)OC1=O | > 20 | inactive | 3.6 (≈ 11.2 µM) | 12 | 4.7 (≈ 14.6 µM) | inactive | inactive | 8 | 16 | Active | inactive | inactive | inactive | 3.9 (≈ 12.1 µM) | Active | Active | Active | inactive | inactive | inactive | EC50 (ZR-75-1): 4 µg/mL (≈ 12.5 µM); Activity [22]: 86%; Activity [8]: inactive; Activity (Plasmodium falciparum [13]): >50%; EC50 (KB [21]): 5.6 µg/mL (≈ 17.4 µM) |
| CCC[C@@H](OC(C)=O)C1=C(Br)[C@@](OC)(C(Br)Br)OC1=O | > 20 | inactive | 3.6 (≈ 7.52 µM) | 14 | 6.2 (≈ 12.9 µM) | inactive | inactive | 6 | 16 | Active | inactive | inactive | inactive | 4.1 (≈ 8.56 µM) | Active | Active | Active | inactive | inactive | inactive | selectivity ratio [25]: 1; EC50 (ZR-75-1): 2.8 µg/mL (≈ 5.85 µM); Activity [22]: 22.7%; Activity [8]: inactive; IC50 (Plasmodium falciparum [26]): > 10 µg/mL; EC50 (KB [21]): 3.9 µg/mL (≈ 8.14 µM); IC50 (Plasmodium falciparum [27]): 5 µg/mL (≈ 10.4 µM) |
| CCC[C@@H](O)C1=C(Br)/C(=C\Cl)OC1=O | – | – | – | – | – | – | – | – | – | – | – | – | – | – | – | – | – | – | – | – | Activity [22]: 1.6% |
| CCC[C@@H](OC(C)=O)C1=C(Br)[C@@](C)(OC)OC1=O | > 20 | inactive | 1.7 (≈ 5.29 µM) | 6 | 2.8 (≈ 8.72 µM) | inactive | inactive | 3 | 8 | Active | inactive | inactive | Active | 5.4 (≈ 16.8 µM) | inactive | inactive | Active | inactive | inactive | inactive | EC50 (ZR-75-1): 2.4 µg/mL (≈ 7.47 µM); Activity [8]: inactive; Activity (Plasmodium falciparum [13]): >50%; EC50 (KB [21]): 10.7 µg/mL (≈ 33.3 µM) |
| CCCCC1=C(Br)C(OC)(C(Br)Br)OC1=O (centres undefined) | > 20 | inactive | 6.6 (≈ 15.7 µM) | – | 8 (≈ 19 µM) | inactive | Active | – | – | Active | Active | inactive | Active | 7.6 (≈ 18.1 µM) | inactive | inactive | Active | Active | inactive | inactive | Activity (Penicillium oxalicum [3]): inactive; EC50 (ZR-75-1): 6.7 µg/mL (≈ 15.9 µM); Activity (Penicillium oxalicum [7]): inactive; Activity [8]: inactive; Activity (Penicillium oxalicum [9]): inactive; Activity (Plasmodium falciparum [13]): >50%; EC50 (KB [21]): 10.5 µg/mL (≈ 24.9 µM) |
| CCC[C@@H](O)C1=C(Br)[C@@](CI)(OC)OC1=O | – | inactive | – | 16 | – | inactive | inactive | 10 | 14 | Active | Active | inactive | inactive | – | Active | Active | Active | Active | inactive | inactive | Activity [22]: 77.2% |
| CCC[C@@H](OC(C)=O)C1=C(Br)[C@](OC)(C(Br)Br)OC1=O | > 20 | inactive | 4.5 (≈ 9.4 µM) | 8 | 6.1 (≈ 12.7 µM) | inactive | inactive | 4 | 9 | inactive | inactive | inactive | inactive | 6.1 (≈ 12.7 µM) | inactive | inactive | inactive | inactive | inactive | inactive | selectivity ratio [25]: 2; EC50 (ZR-75-1): 3.8 µg/mL (≈ 7.93 µM); Activity [22]: 87.5%; Activity [8]: inactive; IC50 (Plasmodium falciparum [26]): > 10 µg/mL; EC50 (KB [21]): 5.3 µg/mL (≈ 11.1 µM); IC50 (Plasmodium falciparum [27]): 3.8 µg/mL (≈ 7.93 µM) |
| CCN(CC)CCCC(C)Nc1ccnc2cc(Cl)ccc12 (centres undefined) [CHLOROQUINE] | – | – | – | – | – | – | – | – | – | – | – | – | – | 17.4 (≈ 54.4 µM) | – | – | – | – | – | – | – |
